Measured values taken from ChEMBL document CHEMBL3813647, “Discovery of an Orally Active and Liver-Targeted Prodrug of 5-Fluoro-2'-Deoxyuridine for the Treatment of Hepatocellular Carcinoma” (J Med Chem, 2016).

How the values were obtained:
[1] = tested on: Plasma; assay: AUC (infinity) in Sprague-Dawley rat plasma assessed as FDUR formation at 52.17 mg/kg administered through oral gavage measured up to 24 hrs by HPLC-MS/MS analysis; type: ADME, organism-based; design: dose 52.17 mg/kg, time infinity, route oral; conditions: in vivo
Method in brief: (§1)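 Male Sprague-Dawley rats (220 ± 20 g), single gavage of 0.096 mmol/kg. FDUR was dosed in H2O; the prodrugs were dosed in 20% hydroxypropyl-β-cyclodextrin. n = 3 per time point, sampled at 0.25–24 h. Plasma (EDTA-K2, cardiac puncture) and freeze-clamped liver were homogenized in 20 mM EDTA-K2/70% MeOH. Analytes measured by HPLC-MS/MS in ESI negative mode.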

[2] = tested on: Liver; assay: Cmax in Sprague-Dawley rat liver assessed as FDUR formation at 52.17 mg/kg administered through oral gavage measured up to 24 hrs by HPLC-MS/MS analysis; type: ADME, organism-based; design: dose 52.17 mg/kg, route oral; conditions: in vivo; method in brief: as §1
[3] = tested on: Liver; assay: Cmax in Sprague-Dawley rat liver assessed as 5-FU formation at 52.17 mg/kg administered through oral gavage measured up to 24 hrs by HPLC-MS/MS analysis; type: ADME, organism-based; design: dose 52.17 mg/kg, route oral; conditions: in vivo; method in brief: as §1
[4] = tested on: Liver; assay: Cmax in Sprague-Dawley rat liver assessed as FdUMP formation at 52.17 mg/kg administered through oral gavage measured up to 24 hrs by HPLC-MS/MS analysis; type: ADME, organism-based; design: dose 52.17 mg/kg, route oral; conditions: in vivo; method in brief: as §1
[5] = tested on: Liver; assay: AUC (infinity) in Sprague-Dawley rat liver assessed as (S)-2-((R)-(((2R,3S,5R)-5-(5-fluoro-2,4-dioxo-3,4-dihydropyrimidin-1(2H)-yl)-3-hydroxytetrahydrofuran-2-yl)methoxy)(2-methylbenzyloxy)phosphorylamino)propanoate formation at 52.17 mg/kg administered through oral gavage measured up to 24 hrs by HPLC-MS/MS analysis; type: ADME, organism-based; design: dose 52.17 mg/kg, route oral, time infinity; conditions: in vivo; method in brief: as §1
[6] = tested on: Liver; assay: AUC (infinity) in Sprague-Dawley rat liver assessed as FDUR formation at 52.17 mg/kg administered through oral gavage measured up to 24 hrs by HPLC-MS/MS analysis; type: ADME, organism-based; design: dose 52.17 mg/kg, route oral, time infinity; conditions: in vivo; method in brief: as §1
[7] = tested on: Liver; assay: AUC (infinity) in Sprague-Dawley rat liver assessed as FdUMP formation at 52.17 mg/kg administered through oral gavage measured up to 24 hrs by HPLC-MS/MS analysis; type: ADME, organism-based; design: dose 52.17 mg/kg, route oral, time infinity; conditions: in vivo; method in brief: as §1
[8] = Ratio of FdUMP AUC (infinity) in Sprague-Dawley rat liver to FDUR AUC (infinity) in Sprague-Dawley rat plasma at 52.17 mg/kg administered through oral gavage; type: ADME, organism-based; conditions: in vivo
Method in brief: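 Male Sprague-Dawley rats (220 20 g), single gavage of 0.096 mmol/kg prodrug in 20% hydroxypropyl-β-cyclodextrin. Blood by cardiac puncture under isoflurane and liver at 0.25–24 h, n = 3 per time point. Liver freeze-clamped and homogenized in 20 mM EDTA-K2/70% MeOH. FdUMP (liver) and FDUR (plasma) by HPLC-MS/MS, negative ESI. Index = AUC(inf) liver FdUMP / AUC(inf) plasma FDUR.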

[9] = Ratio of metabolite A AUC (infinity) in Sprague-Dawley rat liver to (S)-2-((R)-(((2R,3S,5R)-5-(5-fluoro-2,4-dioxo-3,4-dihydropyrimidin-1(2H)-yl)-3-hydroxytetrahydrofuran-2-yl)methoxy)(2-methylbenzyloxy)phosphorylamino)propanoate AUC (infinity) in Sprague-Dawley rat plasma at 52.17 mg/kg administered through oral gavage; type: ADME, organism-based; conditions: in vivo
[10] = tested on: Liver; assay: Drug metabolism in Sprague-Dawley rat liver S9 fraction assessed as (S)-2-((R)-(((2R,3S,5R)-5-(5-fluoro-2,4-dioxo-3,4-dihydropyrimidin-1(2H)-yl)-3-hydroxytetrahydrofuran-2-yl)methoxy)(2-methylbenzyloxy)phosphorylamino)propanoate formation at 20 ug/mL after 20 mins by HPLC-MS/MS analysis; type: ADME, subcellular; conditions: s9, 20 min, TDE = time-dependent effect
Method in brief: (§2)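 Rat liver S9 (10 mg/mL) incubated with compound at 20 μg/mL. Parent, intermediate A and FdUMP followed over time by HPLC-MS/MS. Negative control run without NADPH.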

[11] = tested on: Liver; assay: Drug metabolism in Sprague-Dawley rat liver S9 fraction assessed as FdUMP formation at 20 ug/mL preincubated for 5 mins followed by NADPH addition measured at 20 mins by HPLC-MS/MS analysis; type: ADME, subcellular; conditions: s9, 20 min; method in brief: as §2
[12] = tested on: Liver; assay: Drug metabolism in Sprague-Dawley rat liver S9 fraction assessed as FdUMP formation at 20 ug/mL after 20 mins by HPLC-MS/MS analysis in absence of NADPH; type: ADME; conditions: s9, 20 min; method in brief: as §2
[13] = tested on: Liver; assay: Drug metabolism in Sprague-Dawley rat liver assessed as o-methylhippuric acid formation; type: ADME, tissue-based
[14] = tested on: Plasma; assay: Drug metabolism in Sprague-Dawley rat plasma assessed as o-methylhippuric acid formation; type: ADME, cell-free
[15] = Half life in human plasma by HPLC-MS/MS analysis; type: ADME, cell-free
Method in brief: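 Compound at 1 μg/mL final in dog or human plasma, 37 °C. Sampled at 0–24 h and quenched with ice-cold MeOH containing internal standard. Parent measured by LC-MS/MS in ESI negative mode; t1/2 calculated from percent remaining versus 0 h.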

[16] = tested on: Mus musculus; assay: Toxicity in KM mouse assessed as weight loss at 2 to 3 mg/kg, administered through oral gavage after 1 to 5 days; type: organism-based; conditions: in vivo, in the assay text read “2 to 3 g/kg” for “2 to 3 mg/kg”
Method in brief: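 Female KM mice (20 2 g), fasted overnight, 5 per group. Single oral gavage at 2 or 3 g/kg in 57% hydroxypropyl-β-cyclodextrin. Watched continuously for 4 h, intermittently to 24 h, then occasionally to day 15 for weight, appetite and behaviour. Mean body weight change tracked days 1–15. Organs examined macroscopically at sacrifice on day 15.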

[17] = tested on: H22; assay: Antitumor activity against mouse H22 cells implanted in KM mouse assessed as tumor growth inhibition at 130 mg/kg administered daily through oral gavage after 8 days; type: functional; conditions: 192 h
Method in brief: (§3)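 Syngeneic H22 hepatoma: 2 × 10⁶ cells injected s.c. in the axilla (0.9% saline) of female KM mice, n = 10 per group. From day 2, daily oral gavage for 8 days. Test agent given in 35% PEG400; sorafenib suspended in 0.5% CMC-Na. Tumor weight taken on day 8; inhibition rate calculated versus the vehicle group.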

[18] = tested on: H22; assay: Antitumor activity against mouse H22 cells implanted in KM mouse assessed as tumor growth inhibition at 260 mg/kg administered daily through oral gavage after 8 days; type: functional; conditions: 192 h; method in brief: as §3
[19] = tested on: Mus musculus; assay: Toxicity in KM mouse implanted with mouse H22 cells assessed as body weight level at 130 mg/kg administered daily through oral gavage after 8 days (reference value: 21.7 to 22.3 g); type: organism-based; conditions: in vivo, 192 h
[20] = tested on: Plasma; assay: Cmax in Sprague-Dawley rat plasma assessed as (S)-2-((R)-(((2R,3S,5R)-5-(5-fluoro-2,4-dioxo-3,4-dihydropyrimidin-1(2H)-yl)-3-hydroxytetrahydrofuran-2-yl)methoxy)(2-methylbenzyloxy)phosphorylamino) propanoate formation at 52.17 mg/kg administered through oral gavage measured up to 24 hrs by HPLC-MS/MS analysis; type: ADME, organism-based; design: dose 52.17 mg/kg, route oral; conditions: in vivo; method in brief: as §1
[21] = tested on: Mus musculus; assay: Toxicity in KM mouse assessed as damage to lung at 2 to 3 g/kg, administered through oral gavage after 15 days; conditions: in vivo, 360 h
[22] = tested on: Mus musculus; assay: Toxicity in KM mouse assessed as damage to heart at 2 to 3 g/kg, administered through oral gavage after 15 days; conditions: in vivo, 360 h
[23] = tested on: Mus musculus; assay: Toxicity in KM mouse assessed as damage to liver at 2 to 3 g/kg, administered through oral gavage after 15 days; conditions: in vivo, 360 h
[24] = tested on: Mus musculus; assay: Toxicity in KM mouse assessed as damage to spleen at 2 to 3 g/kg, administered through oral gavage after 15 days; conditions: in vivo, 360 h

## Cc1ccccc1CO[P@](=O)(N[C@@H](C)C(=O)OC(C)C)OC[C@H]1O[C@@H](n2cc(F)c(=O)[nH]c2=O)C[C@@H]1O
[1]
  AUC: 26 ng·h/mL
[2]
  Cmax: 747 ng/g
[3]
  Cmax: 139 ng/g
[4]
  Cmax: 340 ng/g
[5]
  AUC: 5509 ng·h/g
[6]
  AUC: 1541 ng·h/g
[7]
  AUC: 543 ng·h/g
[8]
  Ratio AUC: 20.9
[9]
  Ratio AUC: 17.4
[10]
  Drug metabolism: tde
[11]
  Drug metabolism: metabolite_detected
[12]
  Drug metabolism: metabolite_notdetected
[13]
  Drug metabolism: metabolite_detected
[14]
  Drug metabolism: metabolite_detected
[15]
  half-life: > 24 h
[16]
  Activity: Non-toxic
[17]
  inhibition in vivo at 130 mg/kg: 61.7%
[18]
  inhibition in vivo at 260 mg/kg: 72.5%
[19]
  Activity: 23.8 g
[20]
  Cmax: 234 ng/mL
[21]
  Activity: Non-toxic
[22]
  Activity: Non-toxic
[23]
  Activity: Non-toxic
[24]
  Activity: Non-toxic
